Bioassay records deposited in PubChem BioAssay by Johns Hopkins Ion Channel Center.
TRPC6 act = mouse TRPC6 channel activation | 310,000 tested, 0.13% active | HEK293-TRPC6 membrane potential dye fluorescence; active compounds read high | B-score at 10 µM | Q61143;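 active = B-score of the integrated fluorescence ratio above library mean plus 3 SD, and starting fluorescence ratio within library mean plus 5 SD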;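 note: higher score means more depolarization so channel activation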
Target sequence (Q61143 whole entry, looked up): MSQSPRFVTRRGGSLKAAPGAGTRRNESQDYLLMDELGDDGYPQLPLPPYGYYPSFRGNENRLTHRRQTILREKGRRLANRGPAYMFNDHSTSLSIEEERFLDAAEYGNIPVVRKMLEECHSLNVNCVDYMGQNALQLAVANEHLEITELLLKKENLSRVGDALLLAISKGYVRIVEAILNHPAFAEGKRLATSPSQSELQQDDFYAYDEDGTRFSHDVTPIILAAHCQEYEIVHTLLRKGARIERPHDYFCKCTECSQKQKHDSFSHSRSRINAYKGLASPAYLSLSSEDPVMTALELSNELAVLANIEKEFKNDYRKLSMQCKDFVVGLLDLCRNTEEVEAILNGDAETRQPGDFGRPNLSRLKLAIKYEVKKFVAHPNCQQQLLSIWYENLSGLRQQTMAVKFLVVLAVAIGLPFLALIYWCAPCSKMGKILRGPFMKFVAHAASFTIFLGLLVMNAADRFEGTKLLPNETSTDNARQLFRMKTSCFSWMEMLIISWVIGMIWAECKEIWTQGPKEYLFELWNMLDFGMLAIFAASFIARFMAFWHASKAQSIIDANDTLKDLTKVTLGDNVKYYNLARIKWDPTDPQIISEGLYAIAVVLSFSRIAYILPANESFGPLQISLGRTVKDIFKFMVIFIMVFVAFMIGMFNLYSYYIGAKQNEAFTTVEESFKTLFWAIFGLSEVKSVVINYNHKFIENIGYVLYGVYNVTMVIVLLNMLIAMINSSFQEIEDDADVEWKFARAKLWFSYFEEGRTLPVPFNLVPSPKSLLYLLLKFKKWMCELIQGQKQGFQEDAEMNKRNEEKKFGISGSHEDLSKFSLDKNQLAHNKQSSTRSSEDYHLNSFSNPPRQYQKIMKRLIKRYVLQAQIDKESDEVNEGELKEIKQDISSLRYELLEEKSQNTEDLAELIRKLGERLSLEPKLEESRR
TRPC4 PAM = allosterically enhances the mouse TRPC4 cation channel | HEK293 TRPC4beta/mu-opioid, DAMGO EC20, Fluo-4 Ca2+ flux; active compounds read high | B-score at 10 µM | 310,000 tested, 0.42% active;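 active = B-score of calcium response area above 5 SD of library B-scores, with initial fluorescence ratio within 5 SD of library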;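 note: B-score of integrated fluorescence ratio over time as area under calcium response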
TRPC6 inh = inhibitors of mouse TRPC6 channel | B-score at 10 µM | 310,000 tested, 1.1% active | HEK293-TRPC6, membrane potential dye, ACh-evoked depolarization; active compounds read low | AID 2553 | Q61143;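 active = B-score under library mean minus 3 SD, initial fluorescence not abnormally high, positive integrated signal ratio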;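 note: B-score derived from integrated fluorescence ratio over the kinetic read; more negative B-score means stronger inhibition of depolarization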
TRPC4 block = blocks the mouse TRPC4 cation channel. HEK293 TRPC4beta/mu-opioid, DAMGO-evoked Fluo4 calcium flux; active compounds read low. B-score at 10 µM. 300,000 tested, 0.39% active. AID 2247;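 active = B-score over 3 SD under the library average, no early fluorescence shift, positive overall ratio signal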
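Assay system – HEK293 line stably carrying TRPC4beta and mu-opioid receptor · Doses – single dose · Detection – Fluo4 calcium-dye fluorescence, kinetic read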
TRPC4 agonist = opens the mouse TRPC4 cation channel. 310,000 tested, 0.49% active. B-score at 10 µM. HEK293 TRPC4beta/mu-opioid, Fluo4 calcium fluorescence; active compounds read high;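 active = B-score above 5 SD of library B-scores, and initial fluorescence ratio not above library mean plus 5 SD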;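 note: positive B-score marks a calcium rise read as TRPC4 activation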
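System: HEK293 cells stably co-expressing mouse TRPC4beta and mu-opioid receptor; Schedule: Fluo4 dye loading 45 min at room temperature, 110 s recording; Detection: Fluo4 fluorescence, kinetic; Evaluation: B-scored integrated calcium fluorescence ratio; Controls: buffer (low) and maximal DAMGO (high).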
TRPC4 spec 2 = second selectivity test of TRPC6 inhibitors: effect on mouse TRPC4 | 920 tested, 42% active | shares compounds with TRPC6 inh | inhibition, % at 10 µM | HEK293 TRPC4/MOR, membrane potential dye fluorescence; channel activated by saturating DAMGO dose;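 active = compounds whose fluorescence signal differed from control wells by over 3 SD, either direction, in both duplicate plates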
TRPC4 spec = mouse TRPC4 off-target activity of TRPC6 inhibitors; shares compounds with TRPC6 inh; HEK293 TRPC4/mu-opioid, membrane potential fluorescence; activity change, negative = inhibition, % at 10 µM; 920 tested, 61% active; AID 2777;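 active = rise or fall in signal beyond 3 SD of buffer-only wells in both replicate plates, either sign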;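 note: integrated kinetic ratio of fluorescence range over baseline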
HEK293 MPD ctr 2-1 = second check of TRPC6 inhibitor effects in parental HEK293 cells; shares compounds with TRPC6 inh; parental HEK293 membrane potential dye fluorescence; maximal acetylcholine challenge after compound addition; signal change vs control, % at 10 µM; 920 tested, 31% active; AID 2779;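 active = membrane potential signal moving either way by over 3 SD of the maximum-effect control, in both duplicate plates, meaning non-specific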
HEK293 MPD ctr-1 = counter-screen for TRPC6 inhibitors: effect in parental HEK293 cells | shares compounds with TRPC6 inh | parental HEK293 membrane potential dye fluorescence | membrane potential signal change, % at 10 µM | 920 tested, 60% active | AID 2780;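 active = membrane potential signal shifting up or down by more than 3 SD of buffer-only wells, on both duplicate plates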
HEK293 MPD ctr-2 = counter-screen for TRPC6 modulators: effect in parental HEK293 cells | shares compounds with TRPC6 inh | membrane potential dye fluorescence | membrane potential signal change, % at 10 µM | 2,400 tested, 51% active | AID 488924;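 active = membrane potential signal moves up or down beyond 5 SD from buffer-only wells, on both duplicate plates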
HEK293 MPD ctr 2-2 = parental HEK293 nonspecific activity of TRPC6 modulators, second screen; 2,400 tested, 14% active; membrane potential dye fluorescence; after compound, maximal acetylcholine stimulation; inhibition, % at 10 µM; shares compounds with TRPC6 inh;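 active = membrane potential signal drops by more than 5 SD from the mean control signal, in both duplicate plates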;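 note: plate controls were acetylcholine ECmax control wells for no effect and buffer only wells for full effect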
TRPC4 ctr mod = selectivity of TRPC6 modulators against mouse TRPC4. shares compounds with TRPC6 inh. HEK293 TRPC4/mu-opioid, membrane potential fluorescence. percent change from control (negative = decrease, positive = increase), % at 10 µM. 2,400 tested, 69% active;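 active = membrane potential signal moved up or down beyond 5 SD of buffer control wells, in both duplicate plates, actives on both sides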;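 note: plate controls were assay buffer wells for no effect and DAMGO maximal-effect wells for full effect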
TRPC4/MOR inh 2 = second selectivity test of TRPC6 modulators against mouse TRPC4; shares compounds with TRPC6 inh; HEK293 TRPC4/mu-opioid, membrane potential dye fluorescence; stimulated with maximal-effect DAMGO; inhibition, % at 10 µM; 2,400 tested, 55% active;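 active = drop in membrane potential signal beyond 5 SD of the control wells in both duplicate plates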;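 note: TRPC4 counter screen for TRPC6 hits run under conditions tuned for TRPC6 not TRPC4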
TRPC6 block conf = confirmation of mouse TRPC6 inhibitors; shares compounds with TRPC6 inh; HEK293-TRPC6, membrane potential dye, ACh-evoked depolarization; inhibition, % at 10 µM; 3,300 tested, 43% active;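 active = fluorescence ratio falls more than 5 SD below the full-stimulation control mean, in both duplicate runs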;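 note: integrated fluorescence ratio of peak minus minimum over baseline after agonist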
TRPC6 act confirm = confirmation of mouse TRPC6 activators. shares compounds with TRPC6 inh. HEK293-TRPC6 membrane potential dye fluorescence, FDSS. activation, % at 10 µM. 2,800 tested, 11% active. AID 488961;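 active = ratio signal rise beyond 5 SD above unstimulated control wells' mean, seen in both duplicate runs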;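 note: plate controls were buffer EC0 wells for no effect and acetylcholine ECmax response for full effect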
Active calls of the source: *; i = inactive; . = not tested or not shown. The list is not random: actives were taken first. Their share in the collection is about 2.3%.

SMILES	TRPC6 act	TRPC4 PAM	TRPC6 inh	TRPC4 block	TRPC4 agonist	HEK293 MPD ctr-2	HEK293 MPD ctr 2-2	TRPC4 ctr mod	TRPC4/MOR inh 2	TRPC6 block conf	TRPC6 act confirm	others
O=[N+]([O-])c1ccc(N2CCCC2)c2ncccc12	i	i	i	i	i	.	.	.	.	.	.
O=C(Nc1cccc(C(F)(F)F)c1)OC1CN2CCC1CC2 (centres undefined)	i	i	-6.5*	i	i	i	i	i	i	54%*	i
N#CC(C#N)=C(C#N)c1ccc(Nc2ccccc2)cc1	i	i	-8.5*	i	i	.	.	.	.	i	i	TRPC4 spec 2=i;TRPC4 spec=-10%*;HEK293 MPD ctr 2-1=i;HEK293 MPD ctr-1=i
CCOC(=O)C1(CCOc2ccccc2)CCN(Cc2ccc(C)s2)CC1	i	i	i	i	i	.	.	.	.	.	.
CC[N+]12CCC(CC1)C(=C(c1ccccc1)c1ccccc1)C2	i	i	-6.1*	i	i	i	69%*	i	i	66%*	i
COc1ccc(C(=O)C2CCCN(Cc3cccc(C)n3)C2)c(OC)c1 (centres undefined)	i	i	-6.4*	i	i	i	i	9.5%*	i	i	.
COc1ccc(C(CNC(=O)Cc2ccc(Cl)c(Cl)c2)N2CCCCC2)cc1 (centres undefined)	i	i	i	i	i	.	.	.	.	.	.
Oc1ccccc1-[n+]1c(-c2ccccc2)cc(-c2ccccc2)cc1-c1ccccc1	i	i	i	i	i	.	.	.	.	.	.
CNc1ccc2nc3ccccc3[n+](C)c2c1	i	i	-12*	i	i	-84%*	162%*	-48%*	52%*	86%*	i
CN1C2CCC1CC(OC(c1ccccc1)c1ccccc1N)C2 (centres undefined)	i	i	-5.6*	i	i	110%*	92%*	21%*	40%*	88%*	.
CCC(C)/C=C(C)/C=C/C1=CC2=C(Cl)C(=O)C(C)(OC(C)=O)C(=O)C2=CO1 (centres undefined)	i	i	-6.5*	i	i	-84%*	69%*	-22%*	93%*	88%*	i
C/C(=N\N1CCCCCC1)c1c(O)n(-c2ccccc2C)c(=O)[nH]c1=O	i	i	i	i	i	.	.	.	.	.	.
Cc1cc(OCC(=O)N[C@H](C(=O)O)c2ccccc2)c2c3c(c(=O)oc2c1)CCC3	i	i	i	i	i	.	.	.	.	.	.
CN(C)CCSC1c2ccccc2CSc2ccccc21 (centres undefined)	i	i	-6.2*	i	i	i	78%*	11%*	50%*	74%*	.
COC(=O)C1=C(c2cc3ccccc3s2)C[C@@H]2CC[C@H]1N2C(=O)NC1CCCCC1	i	i	i	i	i	.	.	.	.	.	.
O=S(=O)(NC1CN2CCC1CC2)c1ccc(Cl)cc1 (centres undefined)	i	i	i	i	i	.	.	.	.	.	.
COc1ccccc1Sc1ccccc1CC(C)N (centres undefined)	i	i	-5*	i	i	i	i	i	66%*	44%*	i
C[N+]12CCC(CC1)C(=C(c1ccccc1)c1ccccc1)C2	i	i	-6.8*	i	i	.	.	.	.	81%*	i	TRPC4 spec 2=i;TRPC4 spec=i;HEK293 MPD ctr 2-1=-12%*;HEK293 MPD ctr-1=i
CCOc1cc2c(cc1OCC)-n1cccc1C(c1ccc(F)c(OC)c1)NC2 (centres undefined)	i	i	i	i	i	.	.	.	.	.	.
CCNc1cc(N2CCN(C)CC2)ccc1[N+](=O)[O-]	i	i	i	i	i	.	.	.	.	.	.
Cc1ccc(Cc2c(C)nc3nc(SCC(=O)N4CCC5(CC4)OCCO5)nn3c2C)cc1	13*	i	-11*	i	i	184%*	i	32%*	38%*	46%*	152%*
Cc1ccc2c(c1)[C@@H]1CN(C)CC[C@@H]1N2C(=O)Nc1cccc(C(F)(F)F)c1	i	i	-5.9*	i	i	i	i	-14%*	47%*	i	i
Cc1cccc(-c2nc3ccc(C(=O)N4CCC5(CC4)OCCO5)cc3nc2-c2cccc(C)c2)c1	13*	i	-7.3*	i	i	i	i	14%*	i	79%*	116%*
CN1CCN(c2ccc([N+](=O)[O-])c(N/N=C3\CN4CCC3CC4)c2)CC1	i	i	-12*	i	i	-230%*	70%*	-48%*	82%*	76%*	i
CCOC(C(=O)OCCC[N+](C)(CC)CC)(c1ccccc1)c1ccccc1	i	i	i	i	i	.	.	.	.	.	.
CC[N+](C)(CC)CCCOC(=O)C(O)(c1ccccc1)C1CCCCC1 (centres undefined)	i	i	-8.1*	i	i	.	.	.	.	i	i	TRPC4 spec 2=i;TRPC4 spec=i;HEK293 MPD ctr 2-1=i;HEK293 MPD ctr-1=i
O=C(N=Nc1c(O)[nH]c(=O)[nH]c1=O)C1COc2cc3ccccc3cc2O1 (centres undefined)	i	i	i	i	i	.	.	.	.	.	.
COC(=O)C1=C(c2cc3ccccc3s2)C[C@@H]2CC[C@H]1N2C(=O)N1CCCCC1	i	i	i	i	i	.	.	.	.	.	.
